Assay results from different studies.
Protocols differ between the studies behind these lines.
MDM4: Protein Mdm4 (MDM4, Homo sapiens, UniProt O15151)
DRD3: D(3) dopamine receptor (DRD3, Homo sapiens, UniProt P35462)
GLP1R: Glucagon-like peptide 1 receptor (GLP1R, Homo sapiens, UniProt P43220)

CO[C@H]1C[C@H](O[C@H]2[C@H](C)O[C@@H](O[C@@H]3/C(C)=C/C[C@@H]4C[C@@H](C[C@]5(C=C[C@H](C)[C@@H](C6CCCCC6)O5)O4)OC(=O)[C@@H]4C=C(C)[C@@H](O)[C@H]5OC/C(=C\C=C\[C@@H]3C)[C@]54O)C[C@@H]2OC)O[C@@H](C)[C@@H]1O — IC50 (Nuclear receptor subfamily 1 group I member 3 (Homo sapiens, UniProt Q14994); reporter gene; antagonist): 43200 nM
c1cc[c]([Sn]([c]2ccccc2)[c]2ccccc2)cc1 — EC50 (Peroxisome proliferator-activated receptor gamma (PPARG, Homo sapiens, UniProt P37231); reporter gene; agonist; luciferase): 20 nM
CC(C)[C@@H]1NC(=O)[C@H](CO)NC(=O)[C@H](CO)NC(=O)[C@H](CO)N(C)C(=O)[C@H](CC(=O)O)NC(=O)[C@H](CO)NC(=O)[C@H](Cc2ccccc2)NC(=O)CSC[C@@H](C(=O)NCC(N)=O)NC(=O)[C@H](CC(N)=O)NC(=O)[C@H](CCCNC(=N)N)NC(=O)[C@H](C)NC(=O)[C@H](Cc2ccc(-c3ccccc3)cc2)NC(=O)[C@H](CC(N)=O)NC(=O)[C@@H]2CCCN2C1=O — Ki (MDM4; ligand displacement; TR-FRET): > 8880 nM
Nc1c(S(=O)(=O)O)cc(Nc2ccc(Nc3nc(Cl)nc(Nc4cccc(S(=O)(=O)O)c4)n3)c(S(=O)(=O)O)c2)c2c1C(=O)c1ccccc1C2=O — IC50 (Pantothenate kinase 3 (PANK3, Homo sapiens, UniProt Q9H999); enzyme activity; inhibitor; ATP luminescence): 1300 nM
O=C(Nc1cccc(-c2ccn3c(CC4CC4)nnc3c2C(F)(F)F)c1)c1ccc(S(=O)(=O)F)cc1 — EC50 (Metabotropic glutamate receptor 5 (GRM5, Homo sapiens, UniProt P41594); calcium signal; agonist): > 50100 nM
CC(CCc1ccccc1)NC(C)C(O)c1ccc(O)cc1 (stereo not drawn) — IC50 (DRD3; ligand displacement; radioligand): 1290 nM
CP(=O)(O)CCC(N)C(=O)O (racemic) — Ki (Glutamine synthetase (glnA, Escherichia coli K-12, UniProt P0A9C5); enzyme activity; inhibitor): 800 nM
CCCC[C@@H](NC(=O)[C@@H](N)Cc1c(C)cc(O)cc1C)C(=O)NCC(=O)N[C@@H](Cc1ccc(F)cc1)C(=O)N(C)CCC[C@@]1(c2ccc(F)cc2)OCc2cc(C#N)ccc21 — Ki (DRD3; ligand displacement; radioligand): 2000 nM
CC(C)[C@@H]1NC(=O)[C@H](CO)NC(=O)[C@H](CO)NC(=O)[C@H](CO)N(C)C(=O)[C@H](CC(=O)O)NC(=O)[C@H](CO)NC(=O)[C@H](Cc2ccccc2)NC(=O)CSC[C@@H](C(=O)NCC(N)=O)NC(=O)[C@H](CC(N)=O)NC(=O)[C@H](CCCNC(=N)N)NC(=O)[C@H](Cc2ccc(-c3ccccc3)cc2)NC(=O)[C@H](Cc2ccc(-c3ccccc3)cc2)NC(=O)[C@H](CC(N)=O)NC(=O)[C@@H]2CCCN2C1=O — IC50 (MDM4; ligand displacement; TR-FRET): 835 nM
C[C@@H](NC(=O)[C@@H](N)Cc1ccc(O)cc1)C(=O)NCC(=O)N[C@@H](Cc1ccccc1)C(=O)N(C)CCC[C@@]1(c2ccc(F)cc2)OCc2cc(C#N)ccc21 — Ki (DRD3; ligand displacement; radioligand): > 10000 nM
CC[C@H](C)[C@H](NC(=O)[C@H](CO)NC(=O)[C@H](CC(=O)O)NC(=O)[C@H](CC(C)C)NC(=O)[C@@H](NC(=O)[C@H](CCCCN)NC(=O)[C@H](CC(N)=O)NC(=O)[C@@H](NC(=O)[C@H](CC(=O)O)NC(=O)[C@H](CO)NC(=O)[C@@H](NC(=O)[C@H](Cc1ccccc1)NC(=O)[C@H](CO)NC(=O)CNC(=O)[C@H](CC(=O)O)NC(=O)[C@@H](NC(=O)[C@@H](N)Cc1c[nH]cn1)C(C)C)[C@@H](C)O)C(C)C)C(C)C)C(=O)N[C@@H](C)C(=O)N[C@@H](C)C(=O)N[C@@H](CCCCN)C(=O)N[C@@H](CCC(=O)O)C(=O)N[C@@H](Cc1ccc(O)cc1)C(=O)N[C@@H](CC(C)C)C(=O)N[C@@H](CCC(N)=O)C(=O)N[C@@H](Cc1c[nH]c2ccccc12)C(=O)N[C@H](C(=O)N[C@@H](CCSC)C(=O)N[C@@H](CC(N)=O)C(=O)N[C@@H](CO)C(=O)N[C@@H](CCCCN)C(=O)N[C@@H](C)C(=O)N[C@@H](CO)C(=O)NCC(=O)O)C(C)C — EC50 (GLP1R; reporter gene; agonist; luciferase): 3.64 nM
C[C@H]1COCCN1c1nc(NCc2cccnc2C(F)(F)F)c2cccnc2n1 — IC50 (A-type voltage-gated potassium channel KCND3 (KCND3, Homo sapiens, UniProt Q9UK17); ion current; inhibitor): > 33000 nM
CCCc1cc2cc(-n3nc(C)c4c3CC(C)(C)CC4=O)cc(N[C@H]3CC[C@H](O)CC3)c2c(=O)[nH]1 — IC50 (Heat shock protein 75 kDa, mitochondrial (TRAP1, Homo sapiens, UniProt Q12931); ligand displacement; FP): > 50000 nM
CN(C)CCCN1c2ccccc2Sc2ccccc21 — IC50 (DRD3; ligand displacement; radioligand): 75 nM
CSCC[C@H](NC(=O)[C@H](CCC(=O)O)NC(=O)[C@@H]1CCCN1C(=O)[C@@H](NC(=O)[C@@H]1CCCN1)[C@@H](C)O)C(=O)N[C@@H](CCCNC(=N)N)C(=O)N[C@@H](CCC(=O)O)C(=O)N[C@@H](CCCCN)C(=O)N[C@@H](CC(C)C)C(=O)N[C@H]1CSSC[C@@H]2NC(=O)[C@@H](NC(=O)[C@H](CC(C)C)NC(=O)[C@@H](NC(=O)[C@H](CCC(N)=O)NC(=O)[C@H](CC(C)C)NC(=O)[C@H](CC(=O)O)NC(=O)[C@@H]3CCC(=O)N3)[C@@H](C)O)CSSC[C@H](NC(=O)CNC(=O)[C@H](CO)NC(=O)[C@H](CC(C)C)NC2=O)C(=O)N[C@@H]([C@@H](C)O)C(=O)N[C@@H](CCC(N)=O)C(=O)N[C@@H](CCC(N)=O)C(=O)N[C@@H](CC(=O)O)C(=O)N[C@@H](CC(C)C)C(=O)N[C@@H](CC(C)C)C(=O)N[C@@H]([C@@H](C)O)C(=O)N[C@@H](CC(C)C)C(=O)N[C@H](C(=O)N2CCC[C@H]2C(=O)N[C@@H](Cc2ccc(O)cc2)C(=O)O)CSSC[C@@H](C(=O)NCC(=O)NCC(=O)N2CCC[C@H]2C(=O)N[C@@H](CCCNC(=N)N)C(=O)N[C@@H](Cc2c[nH]c3ccccc23)C(=O)N[C@@H](CO)C(=O)N[C@H](C(=O)N[C@@H](CCC(=O)O)C(=O)N[C@@H](C)C(=O)O)[C@@H](C)O)NC(=O)[C@H](C(C)C)NC(=O)[C@H](CCCNC(=N)N)NC(=O)[C@H](C(C)C)NC(=O)[C@H](CC(C)C)NC(=O)[C@H](C)NC(=O)[C@H](CCCNC(=N)N)NC(=O)[C@H](C(C)C)NC(=O)[C@H](Cc2ccccc2)NC(=O)[C@H](Cc2c[nH]cn2)NC(=O)[C@H](Cc2c[nH]cn2)NC(=O)CNC1=O — Ki (Relaxin receptor 2 (RXFP2, Homo sapiens, UniProt Q8WXD0); ligand displacement in cells): 3.63 nM
CC[C@H](C)[C@H](NC(=O)[C@H](Cc1ccccc1)NC(=O)[C@H](CC(=O)O)NC(=O)[C@H](CCCCN)NC(=O)[C@H](C)NC(=O)[C@H](C)NC(=O)[C@H](CCC(N)=O)NC(=O)CNC(=O)[C@H](CCC(=O)O)NC(=O)[C@H](CC(C)C)NC(=O)[C@H](Cc1ccc(O)cc1)NC(=O)[C@H](CO)NC(=O)[C@H](CO)NC(=O)[C@@H](NC(=O)[C@H](CC(=O)O)NC(=O)[C@H](CO)NC(=O)[C@@H](NC(=O)[C@H](Cc1ccc(O)cc1)NC(=O)[C@@H](NC(=O)CNC(=O)[C@H](CC(=O)O)NC(=O)[C@H](C)NC(=O)[C@@H](N)Cc1c[nH]cn1)[C@@H](C)O)[C@@H](C)O)[C@@H](C)CC)C(=O)N[C@@H](C)C(=O)N[C@@H](Cc1c[nH]c2ccccc12)C(=O)N[C@@H](CC(C)C)C(=O)N[C@@H](CCSC)C(=O)N[C@@H](CC(N)=O)C(=O)NCC(=O)N[C@@H](CCCNC(=N)N)C(=O)NCC(=O)O — EC50 (GLP1R; reporter gene; agonist; luciferase): 0.583 nM
Cc1cccc(-c2ccnc3c(C(N)=O)cnn23)c1 — IC50 (Toll-like receptor 8 (TLR8, Homo sapiens, UniProt Q9NR97); reporter gene): 67 nM
CC[C@H](C)[C@H](NC(=O)[C@H](CC(C)C)NC(=O)[C@H](Cc1c[nH]c2ccccc12)NC(=O)[C@H](CCCCN)NC(=O)[C@H](CC(C)C)NC(=O)[C@H](Cc1ccccc1)NC(=O)[C@H](CCC(=O)O)NC(=O)[C@H](CCC(N)=O)NC(=O)[C@@H](NC(=O)[C@H](C)NC(=O)[C@H](CC(C)C)NC(=O)[C@H](CC(=O)O)NC(=O)[C@H](CC(=O)O)NC(=O)[C@H](CC(C)C)NC(=O)[C@H](CC(C)C)NC(=O)[C@H](CCCCN)NC(=O)[C@H](CC(N)=O)NC(=O)[C@H](Cc1ccc(O)cc1)NC(=O)[C@H](CC(=O)O)NC(=O)[C@H](CO)NC(=O)[C@@H](NC(=O)[C@H](Cc1ccccc1)NC(=O)[C@@H](NC(=O)CNC(=O)[C@H](CC(=O)O)NC(=O)[C@H](C)NC(=O)[C@@H](N)Cc1c[nH]cn1)[C@@H](C)O)[C@@H](C)O)[C@@H](C)O)C(=O)N[C@@H](CC(N)=O)C(=O)N[C@@H](CCC(N)=O)C(=O)N[C@@H](CCCCN)C(=O)N[C@H](C(=O)N[C@H](C(=O)N[C@@H](CCC(N)=O)C(=O)O)[C@@H](C)O)C(C)C — EC50 (GLP1R; reporter gene; agonist; luciferase): 1.5 nM
CC(CCc1ccc(O)cc1)NCCc1ccc(O)c(O)c1 (stereo not drawn) — IC50 (DRD3; ligand displacement; radioligand): 530 nM
CC[C@H](C)[C@H](NC(=O)[C@H](Cc1ccccc1)NC(=O)[C@H](CCC(=O)O)NC(=O)[C@H](CCCCN)NC(=O)[C@H](C)NC(=O)[C@H](C)NC(=O)[C@H](CCC(N)=O)NC(=O)CNC(=O)[C@H](CCC(=O)O)NC(=O)[C@H](CC(C)C)NC(=O)[C@H](Cc1ccc(O)cc1)NC(=O)[C@H](CO)NC(=O)[C@@H](NC(=O)[C@@H](NC(=O)[C@H](CC(=O)O)NC(=O)[C@H](CO)NC(=O)[C@@H](NC(=O)[C@H](Cc1ccc(O)cc1)NC(=O)[C@@H](NC(=O)CNC(=O)[C@H](CCC(=O)O)NC(=O)[C@H](C)NC(=O)[C@@H](N)Cc1c[nH]cn1)[C@@H](C)O)[C@@H](C)O)[C@@H](C)CC)[C@@H](C)O)C(=O)N[C@@H](C)C(=O)N[C@@H](Cc1c[nH]c2ccccc12)C(=O)N[C@@H](CC(C)C)C(=O)N[C@H](C(=O)N[C@@H](CC(N)=O)C(=O)NCC(=O)N[C@@H](CCCNC(=N)N)C(=O)NCC(=O)O)C(C)C — EC50 (GLP1R; reporter gene; agonist; luciferase): 0.863 nM
CC(C)[C@@H](Nc1nc(Cl)nc2c1ncn2[C@H]1[C@H](O)[C@H](O)[C@]2(CN)C[C@H]12)C1CC1 — Ki (DRD3; ligand displacement; radioligand): 3470 nM
